Test results as given in PMC3880198 (Melanoma research, 2012).
Read-outs that look alike come from different tables or passages of the source. Marks after values point to notes of the source that are not given here.

Columns and labels:
[1] = system: advanced melanoma; conditions: five of 32 treated patients with advanced melanoma; cited from earlier work
[2] = system: integrin αvβ3; test: Tumoral αvβ3 expression by IHC staining; format: in vivo, human
Procedure, shortened: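 Core-needle or skin punch tumor biopsies 5-7 days pre-treatment and cycle 1 day 8, within 6 h post-infusion. IHC with anti-αvβ3 LM 609; consensus grading by two pathologists on % positive cells (0 none; +1 1-10%; +2 11-25%; +3 26-75%; +4 >75%). Paired t-test, pre vs post.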

[3] = system: integrin αvβ3; conditions: inhibits binding of the integrin to vitronectin; cited from earlier work
[4] = clinical; parameters: species or system human; conditions: in vivo; for Mean cilengitide concentration / level at 2 h / level at 4 h / level at 24 h: human, iv; for level at 2 h / level at 4 h / level at 24 h: Mean cilengitide concentration
[5] = system: bFGF- and VEGF-mediated angiogenesis; conditions: chorioallantoic membrane model; ref Cilengitide, Investigators Brochure; cited from earlier work
[6] = system: melanoma and endothelial cells; conditions: combination of cilengitide and temozolomide, in vitro; cited from earlier work
[7] = cited from earlier work
[8] = system: glioblastoma; conditions: in combination with temozolomide and radiation therapy; cited from earlier work
[9] = system: patients with metastatic melanoma; test: Toxicity evaluation; conditions: both doses (500 mg and 2,000 mg i.v. twice weekly)
[10] = system: recurrent malignant glioma; conditions: at 360 mg/m^2 and 2,400 mg/m^2; cited from earlier work
[11] = system: metastatic melanoma; format: in vivo, human; conditions: for Median PFS in weeks (95% CI) / PFS rate at 8 weeks (95% CI): Kaplan-Meier estimate; for Best tumor response: PR / Best tumor response: SD / Best tumor response: CR: RECIST
[12] = cited from earlier work; remark: listed apart in the source
[13] = system: recurrent glioblastoma multiforme (GBM); conditions: 81 patients with GBM; cited from earlier work
[14] = system: melanoma; conditions: combination of cilengitide and temozolomide, in vivo; cited from earlier work
[15] = system: advanced melanoma; conditions: cited from earlier work
[16] = system: metastatic melanoma; conditions: cited from earlier work
[17] = among eight patients with matching samples and detectable αvβ3 at baseline

CNC(=O)c1ccccc1Sc1ccc2c(/C=C/c3ccccn3)n[nH]c2c1 [axitinib]
Objective clinical response [1]: 16%

CC(C)[C@H]1C(=O)N[C@@H](CCCNC(=N)N)C(=O)NCC(=O)N[C@@H](CC(=O)O)C(=O)N[C@H](Cc2ccccc2)C(=O)N1C [cilengitide, Cilengitide]
Patients in whom αvβ3 expression decreased [2, 17]: five | Patients in whom αvβ3 expression increased [2, 17]: none | Overall tumoral αvβ3 expression with cilengitide treatment ([2]; baseline vs day 8, 17 matching samples, paired t-test P=0.05): decreased | Binding to integrin αvβ3 (nanomolar range) [3]: ~ 2 nM | Mean cilengitide concentration ([4]; 500 mg, 2 h): 17.6 µg/mL | Mean cilengitide concentration ([4]; 500 mg, 4 h): 8.75 µg/mL | level at 2 h ([4]; 500 mg): 18200 ng/mL | level at 4 h ([4]; 500 mg): 8250 ng/mL | level at 24 h ([4]; 500 mg): 40 ng/mL | Mean cilengitide concentration ([4]; 2000 mg, 2 h): 65.8 µg/mL | Mean cilengitide concentration ([4]; 2000 mg, 4 h): 30.5 µg/mL | Mean cilengitide concentration ([4]; 2000 mg, 24 h): 0.58 µg/mL | level at 2 h ([4]; 2000 mg): 73200 ng/mL | level at 4 h ([4]; 2000 mg): 35900 ng/mL | level at 24 h ([4]; 2000 mg): 710 ng/mL | Accumulation after repeated biweekly doses [4]: No accumulation was observed | Increases in plasma concentrations at the given time points with dose [4]: dose proportional | Cytokine-induced bFGF- and VEGF-mediated angiogenesis [5]: blocked | Antiproliferative effects of the combination [6]: synergistic antiproliferative effects | Half-life [7]: less than 5 hours | Half-life ([7]; doses of 120-1,200 mg/m^2, phase I trials): 2.3 to 4.0 h | Maximum-tolerated dose ([7]; phase I trials): has not been established | 6-month PFS rate [8]: 69% | 12-month PFS rate [8]: 33% | Median PFS [8]: 8.0 months | Tolerability [9]: well tolerated | Response in patients with recurrent malignant glioma [10]: Complete responses were reported | Response rate (CR+PR) ([11]; 500-mg dose (n=14)): 0% | Median PFS in weeks (95% CI) ([11]; 500-mg dose (n=14)): 8.0 weeks | PFS rate at 8 weeks (95% CI) ([11]; 500-mg dose (n=14)): 14% (4-52%) | Best tumor response: PR ([11]; 500-mg dose (n=14)): 0 | Best tumor response: SD ([11]; 500-mg dose (n=14)): 2(14%) | Best tumor response: CR ([11]; 500-mg dose i.v. twice weekly (n=14)): 0 | Response rate (CR+PR) ([11]; 2,000-mg dose (n=12)): 8% | Median PFS in weeks (95% CI) ([11]; 2,000-mg dose (n=12)): 7.9 weeks | Best tumor response: SD ([11]; 2,000-mg dose (n=12)): 0 | Best tumor response: PR ([11]; 2,000-mg dose (n=12), patient initially progressed after 4 weeks): 1 (8%) ^† | Best tumor response: CR ([11]; 2,000-mg dose i.v. twice weekly (n=12)): 0 | Response rate (CR+PR) ([11]; Overall patients (n=26)): 4% | Median PFS in weeks (95% CI) ([11]; Overall patients (n=26)): 8.0 (7.9-8.1) weeks | PFS rate at 8 weeks (95% CI) ([11]; Overall patients (n=26)): 12% (4-33%) | Best tumor response: CR ([11]; Overall patients (n=26)): 0 | Best tumor response: PR ([11]; Overall patients (n=26)): 1 (4%) ^† | Best tumor response: SD ([11]; Overall patients (n=26)): 2(8%) | Clinical efficacy as single agent ([11]; dose up to 2,000 mg twice weekly, metastatic melanoma): minimal clinical efficacy | Patients free of disease progression per RECIST at 8 weeks ([11]; of 26 treated patients): three | Increase in the sum of the largest diameters of five target lesions after one treatment cycle ([11]; single patient, 2,000 mg, later partial response): 28% | Concentration noted to be active in preclinical studies (biologically active level) [12]: 11-13 μg/mL | Median OS duration [13]: 9.9 months | Tumor reduction [14]: more effective tumor reduction compared with temozolomide alone

CN(C)/N=N/c1[nH]cnc1C(N)=O [dacarbazine]
Estimated PFS rate at 8 weeks [15]: approximately 40%

B1: etaracizumab (antibody, chains of the INN, looked up, V domains shown)
VH: QVQLVESGGGVVQPGRSLRLSCAASGFTFSSYDMSWVRQAPGKGLEWVAKVSSGGGSTYYLDTVQGRFTISRDNSKNTLYLQMNSLRAEDTAVYYCARHLHGSFASWGQGTTVTVSS
VL: EIVLTQSPATLSLSPGERATLSCQASQSISNFLHWYQQRPGQAPRLLIRYRSQSISGIPARFSGSGSGTDFTLTISSLEPEDFAVYYCQQSGSWPLTFGGGTKVEIK
Patients with a clinical response ([16]; combination arm with dacarbazine): 12.7% | Patients with a clinical response ([16]; etaracizumab alone, 57 patients): none
